Assay results published in ChEMBL document CHEMBL1144785, “Antiplasmodial triterpenoids from Ekebergia capensis” (J Nat Prod, 2008).
The source made the active and inactive calls. The rule behind the calls is not given here.

How the values were obtained:
Plasmodium falciparum [1] = experiment: Antiplasmodial activity against chloroquine-resistant Plasmodium falciparum K1; format: functional, organism-based
Procedure, shortened: (§1)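 Synchronous cultures in RPMI 1640 with 10% human serum, 25 mM HEPES (pH 7.2), hypoxanthine and 2% hematocrit type O+ RBCs, under 5% CO2/5% O2/90% N2 at 37 °C. DMSO stocks were serially diluted 2-fold and added to infected RBCs at 0.5% parasitemia, then incubated 52 h. Ring forms on Giemsa smears were counted against controls. Single assay per concentration; IC50 by probit.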

Plasmodium falciparum [2] = experiment: Antiplasmodial activity against chloroquine-susceptible Plasmodium falciparum FCR3; format: functional, organism-based; procedure, shortened: as §1
Plasmodium berghei [3] = experiment: Antimalarial activity in Plasmodium berghei NK65 infected ICR mice (Mus musculus) as reduced parasitemia at 100 mg/kg/day peroral dose for 4 days; format: functional
Procedure, shortened: (§2)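 Peters 4-day suppressive test in 7-week-old outbred SPF male ICR mice, five per group. Mice infected i.p. with 10^5 P. berghei NK65-parasitized erythrocytes taken from donor mice. Compound dissolved in DMSO and diluted with distilled water (final DMSO below 0.2%). Given orally by metal catheter once daily for 4 days, first dose 2–4 h p.i.; controls received distilled water. Day-4 Giemsa tail-blood smears scored microscopically; suppression calculated against controls.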

Plasmodium berghei [4] = experiment: Antimalarial activity in Plasmodium berghei NK65 infected ICR mice (Mus musculus) as reduced parasitemia at 250 mg/kg/day peroral dose for 4 days; format: functional; design: scale not given: the % may be the effect or the level left; conditions: route oral; procedure, shortened: as §2
Plasmodium berghei [5] = experiment: Antimalarial activity in […] NK65 infected ICR mice (Mus musculus) as reduced parasitemia at 500 mg/kg/day peroral dose after 4 days; format: functional; design: scale not given: the % may be the effect or the level left; conditions: route oral
Procedure, shortened: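 Male ICR mice, 7 weeks old, were infected ip with 10^5 P. berghei NK65-parasitized erythrocytes from donor mice, five per group. Dosing began 2–4 h p.i., given orally by metal catheter once daily for 4 days. Compound was in DMSO diluted with distilled water (final DMSO <0.2%); controls got water. On day 4, tail-vein Giemsa smears gave parasitemia; suppression was calculated versus control.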

With `CC(=O)OC[C@](C)(O)[C@H](O)CC/C(C)=C/CC/C(C)=C/CC/C=C(\C)CC/C=C(\C)CC[C@@H](O)C(C)(C)O` [EKEBERIN D5] the IC50 (Plasmodium falciparum [1]) was 137 µM and the IC50 (Plasmodium falciparum [2]) was 55 µM.
For `C/C(=C\CC/C=C(\C)CC/C=C(\C)CC[C@@H](O)[C@@](C)(O)CO)CC/C=C(\C)CC[C@@H](O)C(C)(C)O`, the IC50 (Plasmodium falciparum [1]) was 7 µM, the Activity (Plasmodium berghei [3]) was “inactive” and the Activity (Plasmodium berghei [4]) was 41.2%. The Activity (Plasmodium berghei [5]) was 52.9% and the IC50 (Plasmodium falciparum [2]) was 18 µM.
`C/C(=C\CC/C=C(\C)CC/C=C(\C)CC[C@@H](O)C(C)(C)O)CC/C=C(\C)CC[C@@H](O)C(C)(C)O` showed an IC50 (Plasmodium falciparum [1]) of 59 µM, an Activity (Plasmodium berghei [3]; route oral) of 26.5% and an Activity (Plasmodium berghei [4]) of 26.5%. For the same molecule, the Activity (Plasmodium berghei [5]) was 20.5% and the IC50 (Plasmodium falciparum [2]) was 55 µM.
For `CC(=O)OC[C@](C)(O)[C@@H](CC/C(C)=C/CC/C(C)=C/CC/C=C(\C)CC/C=C(\C)CC[C@@H](O)C(C)(C)O)OC(C)=O`, the IC50 (Plasmodium falciparum [1]) was 97 µM and the IC50 (Plasmodium falciparum [2]) was 113 µM.
In the case of `C/C(=C\CC/C=C(\C)CC[C@@H](O)[C@]1(C)CC[C@H](C(C)(C)O)O1)CC[C@@H](O)[C@]1(C)CC[C@H](C(C)(C)O)O1` [EKEBERIN D4], the IC50 (Plasmodium falciparum [2]) is reported as 40 µM.
`CC1(C)C(=O)C=C[C@]2(C)[C@H]3CC[C@@]4(C)[C@H](c5ccco5)OC(=O)[C@H]5O[C@]54[C@]3(C)C(=O)C[C@@H]12` gave an IC50 (Plasmodium falciparum [2]) of 6 µM.
